Assay results from paper PMC10692362 (Acta Pharmaceutica Sinica. B, 2023).
Changes are numbered by the printed parent chain.

Experiments:
[1] = target: T1, ERα (Homo sapiens, UniProt P03372); test: Immunoblot analysis of ERα degradation in T-47D cells; type: cell-based; details: 5 μmol/L over 12 h
T1 sequence (P03372 1-595): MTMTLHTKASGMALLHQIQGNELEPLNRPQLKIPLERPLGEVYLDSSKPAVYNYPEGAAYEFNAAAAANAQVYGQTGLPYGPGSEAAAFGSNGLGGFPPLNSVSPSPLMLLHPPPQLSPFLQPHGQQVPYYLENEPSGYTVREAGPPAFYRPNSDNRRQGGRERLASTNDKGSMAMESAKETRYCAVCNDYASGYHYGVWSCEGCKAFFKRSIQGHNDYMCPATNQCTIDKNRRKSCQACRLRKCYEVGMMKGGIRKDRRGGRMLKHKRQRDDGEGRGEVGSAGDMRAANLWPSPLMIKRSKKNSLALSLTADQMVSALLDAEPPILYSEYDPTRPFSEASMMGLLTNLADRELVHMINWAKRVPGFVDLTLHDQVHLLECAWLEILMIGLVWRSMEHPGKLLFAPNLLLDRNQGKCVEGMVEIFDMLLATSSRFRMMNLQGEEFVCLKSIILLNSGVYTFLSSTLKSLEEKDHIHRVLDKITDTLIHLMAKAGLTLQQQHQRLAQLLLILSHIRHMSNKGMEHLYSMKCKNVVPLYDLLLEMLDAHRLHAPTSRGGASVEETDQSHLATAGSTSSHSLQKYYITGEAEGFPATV

[2] = target: human ERβ LBD (Homo sapiens, UniProt Q92731); test: Competitive fluorescence polarization binding assay, ERβ
Chain of human ERβ LBD (Q92731 264-498 limits assumed): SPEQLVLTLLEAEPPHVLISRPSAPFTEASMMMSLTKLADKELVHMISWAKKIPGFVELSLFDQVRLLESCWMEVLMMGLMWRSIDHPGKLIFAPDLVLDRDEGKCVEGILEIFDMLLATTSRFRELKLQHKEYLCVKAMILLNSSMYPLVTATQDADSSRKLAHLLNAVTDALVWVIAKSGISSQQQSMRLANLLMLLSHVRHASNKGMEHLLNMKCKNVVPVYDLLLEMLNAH

[3] = system: MCF-7 cells; test: Cell viability assay; type: cell-based, human
[4] = target: T1, ERα; test: Immunoblot analysis of ERα degradation in LCC-2 cells; type: cell-based; details: 5 μmol/L over 12 h
[5] = system: ERα^WT and ERα^MUT BC cell lines (MCF-7, LCC-2, T-47D, T-47D^D538G, T-47D^Y537S); test: Apoptosis by flow cytometry; type: cell-based, human; details: 5 μmol/L, 48 h
[6] = system: T-47D cells; test: Cell viability assay; type: cell-based, human; details: Homo sapiens, T47D, 72 h, read-out: T-47D IC50
[7] = system: T-47D^Y537S cells; test: Cell viability assay; type: cell-based, human; details: Homo sapiens, 72 h, read-out: T-47D^Y537S IC50
[8] = target: T2, ERα Y537S and C381S–C417S–Y537S proteins (Homo sapiens, UniProt P03372, Y537S); test: Intact mass spectrometry to assess covalency; type: binding; details: 20 μmol/L compound : 1 μmol/L protein, 4 °C overnight
T2 sequence (P03372 305-554 Y537S): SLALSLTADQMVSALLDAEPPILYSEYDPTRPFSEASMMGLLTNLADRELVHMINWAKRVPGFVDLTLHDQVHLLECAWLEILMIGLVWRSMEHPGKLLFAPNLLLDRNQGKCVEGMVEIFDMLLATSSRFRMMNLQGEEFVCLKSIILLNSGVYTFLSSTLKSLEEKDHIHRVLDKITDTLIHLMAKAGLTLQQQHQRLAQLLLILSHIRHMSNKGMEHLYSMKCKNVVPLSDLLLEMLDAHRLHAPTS

[9] = target: T3, ERα C530S mutant (Homo sapiens, UniProt P03372, C530S); test: Transcriptional activity; type: cell-based
T3 sequence (P03372 1-595 C530S): T1 sequence (P03372 1-595) with C530S

[10] = target: T1, ERα; test: cell-based; type: cell-based
[11] = PK studies in mice; type: in vivo, BALB/c female mice
Summary of the method: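 Female BALB/c mice (n = 3/group) were dosed iv at 2 mg/kg in DMSO/PEG400/β-cyclodextrin/saline (5:40:10:45), ip at 4 mg/kg in DMSO/PEG400/saline (5:40:55), or po at 20 mg/kg in corn oil/DMSO (95:5). Blood was sampled at […]. Plasma was deproteinised with MeCN and analysed by LC/MS/MS, with three plasma samples per time point.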

[12] = female, BALB/c, mouse, plasma, ip, 4 mg/kg
[13] = female, BALB/c, mouse, plasma, iv, 2 mg/kg
[14] = female, BALB/c, mouse, plasma, po, 20 mg/kg

For CC(C)=CC(=O)Nc1ccc(C2=C(c3ccc(O)cc3)C3OC2CC3S(=O)(=O)N(CC(F)(F)F)c2ccc(O)cc2)cc1 (stereo not drawn) [Compound 29c, N-(4-(3-(4-Hydroxyphenyl)-5-(N-(4-hydroxyphenyl)-N-(2,2,2-trifluoroethyl)sulfamoyl)-7-oxabicyclo[2.2.1]hept-2-en-2-yl)phenyl)-3-methylbut-2-enamide], the “ERα degradation time course, T-47D” value [1] was “completely degraded”, the Ki [2] was 0.0109 µM and the “RBA ERβ” value ([2]; IC50 estradiol/IC50 compound × 100, estradiol = 100%) was 0.61 ± 0.11%. The “fold higher potency than 4-OHT, MCF-7” value [3] was 12 fold, the IC50 ([3]; Homo sapiens, MCF7, 72 h, read-out: MCF-7 IC50) was 0.056 ± 0.004 µM and the “fold higher potency than Ful, MCF-7” value ([3]; compared with fulvestrant) was 2.5 fold. The “ERα degradation time course, LCC-2” value [4] was “completely degraded”, the Induction of apoptosis [5] was “significantly induced apoptosis” and the IC50 [6] was 0.87 ± 0.15 µM. The IC50 [7] was 0.88 ± 0.15 µM, the “Covalent adduct with ERα (intact MS)” value [8] was “specifically and covalently bound to residue C530” and the IC50 [9] was 0.29 µM. The “Agonist mode ERα C530S Eff (%E2)” value ([9]; ERα C530S mutant, HEK-293T) was 2 ± 1 %E2, the “Antagonist mode ERα C530S Eff (%E2)” value ([9]; ERα C530S mutant, HEK-293T) was 33 ± 2 %E2 and the “Effect of C530S mutation on antagonistic activity” value ([9]; HEK-293T^C530S cells, compared with wild type) was “decreased”. For the same compound, the IC50 [10] was 0.023 µM, the “Agonist mode ERα Eff (%E2)” value ([10]; control as 0%, 10 nmol/L E2 as 100%) was 5 ± 1 %E2 and the “Antagonist mode ERα Eff (%E2)” value ([10]; with 10 nmol/L 17β-estradiol) was 76 ± 1 %E2. The AUC [11, 12] was 960 ng·h/mL, the Cmax [11, 12] was 352 ng/mL and the Tmax [11, 12] was 0.167 h. The half-life [11, 12] was 6.38 h, the AUC [11, 13] was 1210 ng·h/mL and the Cmax [11, 13] was 1420 ng/mL. The Tmax [11, 13] was 0.083 h, the Vd [11, 13] was 4.5 L/kg and the clearance [11, 13] was 27.7 mL/min/kg. It also gave a half-life [11, 13] of 2.77 h, an AUC [11, 14] of 360 ng·h/mL and a Cmax [11, 14] of 153 ng/mL. The Tmax [11, 14] was 0.5 h, the half-life [11, 14] was 5.81 h and the Oral bioavailability ([11]; mice) was “insufficient oral bioavailability”.
